{"source": "ChEMBL document CHEMBL1124002", "about": "“Antiallergy agents. 1. Substituted 1,8-naphthyridin-2(1H)-ones as inhibitors of SRS-A release” (J Med Chem, 1988)", "data": [{"species_on_record": "Cavia porcellus", "assay": "Percent inhibition of SRS-A release in vitro at a dose of 10 uM in guinea pig", "type": "functional", "summary_of_the_method": "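Male Hartley guinea pigs were sensitized with ovalbumin (5 mg ip + 5 mg sc on day 1, 5 mg ip on day 4). About 400 mg chopped lung was preincubated with compound for 12 min at 37 °C in Tyrode's with 10 mM cysteine, then challenged with 20 μg/mL ovalbumin (final) for 0.25 h. SRS-A in ethanol-extracted supernatant was bioassayed on mepyramine-treated ileum against a rat SRS-A standard. Results are % inhibition versus vehicle, from 3-4 lungs.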", "units": {"inhibition at 10 µM": "%"}, "values": [{"molecule": "C=CCc1c(OC(C)=O)c2cccnc2n(-c2cccc(C(F)(F)F)c2)c1=O", "inhibition at 10 µM": 65}, {"molecule": "CCCCc1c(O)c2cccnc2n(-c2c(C)cccc2C)c1=O", "inhibition at 10 µM": 0}, {"molecule": "O=c1c(CC2CCCCC2)c(O)c2cccnc2n1-c1ccccc1", "inhibition at 10 µM": 30}, {"molecule": "CCCCc1c(O)c2ccc(C)nc2n(-c2ccccc2)c1=O", "inhibition at 10 µM": 21}, {"molecule": "CCCCc1c(=O)c2cccnc2n2c1oc1ccccc12", "inhibition at 10 µM": 14}, {"molecule": "CCCCc1c(OC(C)=O)c2cccnc2n(-c2ccc([S+](C)[O-])cc2)c1=O", "note": "(stereo not given)", "inhibition at 10 µM": 11}, {"molecule": "CCCCc1c(O)c2cccnc2n(Cc2ccccc2)c1=O", "inhibition at 10 µM": 0}, {"molecule": "CCCCc1c(OC(C)=O)c2cccnc2n(-c2ccc(OC(C)=O)c(C(=O)O)c2)c1=O", "inhibition at 10 µM": 17}, {"molecule": "CCCCc1c(O)c2cccnc2n(-c2cccnc2)c1=O", "inhibition at 10 µM": 33}, {"molecule": "CCCCc1c(O)nc2ncccc2c1O", "inhibition at 10 µM": 15}, {"molecule": "C#CCOc1c(CCCC)c(=O)n(-c2ccccc2)c2ncccc12", "inhibition at 10 µM": 0}, {"molecule": "CCCCc1c(O)c2cccnc2n(-c2cc(OC)c(OC)c(OC)c2)c1=O", "inhibition at 10 µM": 22}, {"molecule": "CCCCc1c(O)c2cccnc2n(CCN(C)C)c1=O", "inhibition at 10 µM": 0}, {"molecule": "CCCCc1c(O)c2ccncc2n(-c2ccccc2)c1=O", "inhibition at 10 µM": 0}, {"molecule": "CCCCc1c(O)c2cccnc2n(-c2ccc(C(C)O)cc2)c1=O", "note": "(stereo not given)", "inhibition at 10 µM": 48}, {"molecule": "CCCCc1c(O)c2cnccc2n(-c2ccccc2)c1=O", "inhibition at 10 µM": 0}, {"molecule": "CCCCc1c(O)c2cccnc2n(-c2ccc(O)c(C(=O)O)c2)c1=O", "inhibition at 10 µM": 0}, {"molecule": "CCCCc1c(O)c2cccnc2n(-c2ccc(O)cc2)c1=O", "inhibition at 10 µM": 44}, {"molecule": "CCCCc1c(OCCCO)c2cccnc2n(-c2ccccc2)c1=O", "inhibition at 10 µM": 7}, {"molecule": "CCCCc1c(O)c2cc(OC)cnc2n(-c2ccccc2)c1=O", "inhibition at 10 µM": 3}, {"molecule": "CCCCOc1ccc(-n2c(=O)c(CCCC)c(O)c3cccnc32)cc1", "inhibition at 10 µM": 17}, {"molecule": "C=CCc1c(OC(C)=O)c2cc(OC)cnc2n(-c2ccccc2)c1=O", "inhibition at 10 µM": 0}, {"molecule": "CCCCc1c(OCC)c2cccnc2n(-c2ccccc2)c1=O", "inhibition at 10 µM": 0}, {"molecule": "CCCCc1c(OC(C)=O)c2cccnc2n(-c2cccc(S(C)(=O)=O)c2)c1=O", "inhibition at 10 µM": 20}, {"molecule": "CCCCc1c(O)c2cccnc2n(-c2cccc(Cl)c2C)c1=O", "inhibition at 10 µM": 5}, {"molecule": "CC(C)=CCc1c(O)c2cccnc2n(-c2ccccc2)c1=O", "inhibition at 10 µM": 45}, {"molecule": "CCCCc1c(OC(C)=O)c2cccnc2n(-c2ccc(SC)cc2)c1=O", "inhibition at 10 µM": 38}, {"molecule": "CCCCc1c(O)c2cccnc2n(-c2ccc(C(C)=O)cc2)c1=O", "inhibition at 10 µM": 37}, {"molecule": "C=CCCCCCCCc1c(OC(C)=O)c2cccnc2n(-c2ccccc2)c1=O", "inhibition at 10 µM": 15}, {"molecule": "O=c1cc(O)c2cccnc2n1-c1ccccc1", "inhibition at 10 µM": 0}, {"molecule": "CC(=O)CCc1c(O)c2cccnc2n(-c2ccccc2)c1=O", "inhibition at 10 µM": 36}, {"molecule": "CCCCc1c(O)c2cccnc2n(-c2ccccc2SC)c1=O", "inhibition at 10 µM": 32}, {"molecule": "CCCCc1c(OC(C)=O)c2cccnc2n(-c2ccc(S(C)(=O)=O)cc2)c1=O", "inhibition at 10 µM": 26}, {"molecule": "CCCCc1c(O)c2cccnc2n(-c2ccc(F)cc2F)c1=O", "inhibition at 10 µM": 27}, {"molecule": "CCCCc1c(OCC(O)CO)c2cccnc2n(-c2ccccc2)c1=O", "note": "(stereo not given)", "inhibition at 10 µM": 0}, {"molecule": "O=c1c(-c2ccccc2)c(O)c2cccnc2n1-c1ccccc1", "inhibition at 10 µM": 48}, {"molecule": "CCCCc1c(O)c2cc3ccccc3nc2n(-c2ccccc2)c1=O", "inhibition at 10 µM": 0}, {"molecule": "CCCCc1c(O)c2cc3c(nc2n(-c2ccccc2)c1=O)CCCC3", "inhibition at 10 µM": 38}, {"molecule": "CCCCc1c(OC(C)=O)c2cccnc2n(-c2cccc([S+](C)[O-])c2)c1=O", "note": "(stereo not given)", "inhibition at 10 µM": 28}, {"molecule": "O=c1c(CCCCc2ccccc2)c(O)c2cccnc2n1-c1ccccc1", "inhibition at 10 µM": 9}, {"molecule": "CCCCc1c(OCCOCC)c2cccnc2n(-c2ccccc2)c1=O", "inhibition at 10 µM": 0}, {"molecule": "C=CCOc1c(CCCC)c(=O)n(-c2ccccc2)c2ncccc12", "inhibition at 10 µM": 0}, {"molecule": "CCCCc1c(O)c2ncccc2n(-c2ccccc2)c1=O", "inhibition at 10 µM": 43}, {"molecule": "CCCCc1c(OCC2COC(C)(C)O2)c2cccnc2n(-c2ccccc2)c1=O", "note": "(stereo not given)", "inhibition at 10 µM": 0}, {"molecule": "CCCCc1c(O)c2ccccc2n(-c2ccncc2)c1=O", "inhibition at 10 µM": 31}]}]}
